Test results reported in ChEMBL document CHEMBL1150304, “Synthesis of new heteroaryl and heteroannulated indoles from dehydrophenylalanines: Antitumor evaluation” (2008).

What was measured:
Type in all cases: functional
[1] = tested on: SF-268; test: Antitumor activity against human SF268 cells after 48 hrs; conditions: SF-268, 48 h
Summary of the method: (§1)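 NCI-derived lines grown as monolayers in RPMI-1640 with 5% heat-inactivated FBS and 2 mM glutamine, 37 °C, 5% CO2. Plated at 1.5 × 10⁵ cells/mL (MCF-7, SF-268) or 0.75 × 10⁴ cells/mL (NCI-H460) and incubated 24 h. Continuous 48 h exposure to five serial concentrations (DMSO ≤0.5%). Sulforhodamine B stain, A492. GI50 is 50% net-growth inhibition from dose-response curves. Experiments run independently in duplicate.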

[2] = tested on: MCF7; test: Antitumor activity against human MCF7 cells after 48 hrs; conditions: MCF7, 48 h; summary of the method: as §1
[3] = tested on: NCI-H460; test: Antitumor activity against human NCI-H460 cells after 48 hrs; conditions: NCI-H460, 48 h; summary of the method: as §1

SMILES	GI50 [1] [µM]	GI50 [2] [µM]	GI50 [3] [µM]
COC(=O)c1[nH]c2ccccc2c1-c1cccc2c1oc1ccccc12	35	26.5	18
COC(=O)c1[nH]c2ccc3c4ccccc4sc3c2c1-c1ccccc1	50	72.7	40.3
COc1cccc2c1C(=O)c1c(O)c3c(c(O)c1C2=O)C[C@@](O)(C(=O)CO)C[C@@H]3O[C@H]1C[C@H](N)[C@H](O)[C@H](C)O1 [DOXORUBICIN]	0.094	0.0428	0.094
COC(=O)c1[nH]c2ccccc2c1-c1cccc2c1sc1ccccc12	17	11	12.7
